Experimental data as given in ChEMBL document CHEMBL4177755, “Combating Drug-Resistant Fungi with Novel Imperfectly Amphipathic Palindromic Peptides” (J Med Chem, 2018).

Key:
[1] = Cytotoxicity against mouse RAW264.7 cells assessed as cell viability at 2 to 64 uM after 24 hrs by MTT assay relative to control; assay type: cell-based; conditions: read-out: Activity
Method in brief: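 MTT viability assay. RAW264.7 or HEK293T cells at (1.0−2.0) × 10^5 per well were exposed to a peptide concentration series for 24 h at 37 °C in 5% CO2. MTT was then added at 0.5 mg/mL final for 4 h; formazan was dissolved in DMSO and read at 570 nm. Results average three independent trials.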

Escherichia coli [2] = test: Antibacterial activity against Escherichia coli ATCC 25922 after 24 hrs; assay type: functional; conditions: ATCC 25922, 24 h
Method in brief: (§1)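 Broth microdilution. Mid-log bacteria in MHB at a final (0.5−1) × 10^5 CFU/mL were mixed with equal volumes of peptide serially diluted in 0.2% BSA. Plates were incubated 24 h at 37 °C and read at A492. MIC is the lowest concentration inhibiting 95% of growth. Each test was repeated at least 3 times.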

Salmonella typhimurium [3] = test: Antibacterial activity against Salmonella typhimurium ATCC 14028 after 24 hrs; assay type: functional, Salmonella enterica subsp. enterica serovar Typhimurium; conditions: Salmonella enterica, ATCC 14028, 24 h; method in brief: as §1
Staphylococcus aureus [4] = test: Antibacterial activity against Staphylococcus aureus ATCC 29213 after 24 hrs; assay type: functional; conditions: ATCC 29213, 24 h
Method in brief: (§2)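 Modified NCCLS broth microdilution. Mid-log bacteria at (0.5−1) × 10^5 CFU/mL in MHB were mixed 1:1 with peptide serially diluted in 0.2% BSA and incubated 24 h at 37 °C. Absorbance was read at 492 nm; MIC is the lowest concentration inhibiting 95% of growth. At least 3 repeats.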

Staphylococcus aureus [5] = test: Antibacterial activity against methicillin-resistant Staphylococcus aureus ATCC 4330 after 24 hrs; assay type: functional; conditions: ATCC 4330, 24 h; method in brief: as §2
[6] = test system: Staphylococcus epidermidis; test: Antibacterial activity against Staphylococcus epidermidis ATCC 12228 after 24 hrs; assay type: functional; conditions: ATCC 12228, 24 h; method in brief: as §1
Staphylococcus aureus [7] = test: Antibacterial activity against Staphylococcus aureus ATCC 25923 after 24 hrs; assay type: functional; conditions: ATCC 25923, 24 h; method in brief: as §2
Escherichia coli [8] = test: Bactericidal activity against Escherichia coli ATCC 25922; assay type: functional; conditions: read-out: MBC99.9
Method in brief: (§3)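 Wells from the 24 h, 37 °C MHB microdilution plates (bacteria at a final (0.5−1) × 10^5 CFU/mL; peptide diluted in 0.2% BSA) were plated on agar and incubated overnight. MBC is the lowest concentration killing >99.9% of cells. Each test was reproduced at least 3 times.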

Escherichia coli [9] = test: Bactericidal activity against Escherichia coli 1005; assay type: functional; conditions: read-out: MBC99.9; method in brief: as §3
Salmonella typhimurium [10] = test: Bactericidal activity against Salmonella typhimurium ATCC 14028; assay type: functional, Salmonella enterica subsp. enterica serovar Typhimurium; conditions: Salmonella enterica, read-out: MBC99.9; method in brief: as §3
Candida albicans [11] = test: Antifungal activity against Candida albicans SP3931 after 48 hrs by broth microdilution method; assay type: functional; conditions: SP3931, 48 h
Method in brief: (§4)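 Modified CLSI M27-A2 broth microdilution. Yeast at (0.5−1) × 10^3 CFU/mL in MOPS-buffered RPMI 1640 was mixed 1:1 with peptide serially diluted in 0.2% BSA and incubated 48 h at 28 °C. Absorbance was read at 492 nm; MIC is the lowest concentration inhibiting 95% of growth. Triplicate, three biological replicates.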

Candida albicans [12] = test: Antifungal activity against Candida albicans SP3903 after 48 hrs by broth microdilution method; assay type: functional; conditions: SP3903, 48 h; method in brief: as §4
Candida albicans [13] = test: Antifungal activity against Candida albicans SP3876 after 48 hrs by broth microdilution method; assay type: functional; conditions: SP3876, 48 h; method in brief: as §4
Candida albicans [14] = test: Antifungal activity against Candida albicans isolated from alveolar fluid after 48 hrs by broth microdilution method; assay type: functional; method in brief: as §4
Candida albicans [15] = test: Antifungal activity against fluconazole-resistant Candida albicans 56214 after 48 hrs by broth microdilution method; assay type: functional; conditions: Candida albicans, 56214, 48 h; method in brief: as §4
Candida albicans [16] = test: Antifungal activity against Candida albicans 14936 after 48 hrs by broth microdilution method; assay type: functional; conditions: Candida albicans, 14936, 48 h; method in brief: as §4
Candida parapsilosis = test: Antifungal activity against Candida parapsilosis cgmcc 2.3989 after 48 hrs by broth microdilution method; assay type: functional; conditions: Lodderomyces parapsilosis, cgmcc 2.3989, 48 h
Method in brief: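 Modified CLSI M27-A2 broth microdilution. Yeast were suspended in MOPS-buffered RPMI 1640 at a final (0.5−1) × 10^3 CFU/mL and mixed 1:1 with peptide serially diluted in 0.2% BSA. Plates were incubated 48 h at 28 °C and read at A492. MIC is the lowest concentration giving 95% inhibition. Run in triplicate with three biological replicates.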

Candida albicans [17] = test: Fungicidal activity against Candida albicans cgmcc 2.2086 after 96 hrs; assay type: functional; conditions: cgmcc 2.2086, 96 h, read-out: MFC99.9
Method in brief: (§5)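 After the 48 h, 28 °C broth microdilution in MOPS-buffered RPMI 1640 (inoculum (0.5−1) × 10^3 CFU/mL), 50 μL from each well was plated on YM agar for a further 48 h at 28 °C. MFC is the lowest concentration killing at least 99.9% of cells. Triplicate, three biological replicates.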

Candida albicans [18] = test: Fungicidal activity against Candida albicans SP3931 after 96 hrs; assay type: functional; conditions: SP3931, 96 h, read-out: MFC99.9; method in brief: as §5
Candida albicans [19] = test: Fungicidal activity against fluconazole-resistant Candida albicans 56452 after 96 hrs; assay type: functional; conditions: Candida albicans, 56452, 96 h; read-out: MFC99.9; method in brief: as §5
Candida albicans [20] = test: Fungicidal activity against fluconazole-resistant Candida albicans 56214 after 96 hrs; assay type: functional; conditions: Candida albicans, 56214, 96 h; read-out: MFC99.9; method in brief: as §5
Candida albicans [21] = test: Fungicidal activity against Candida albicans 14936 after 96 hrs; assay type: functional; conditions: Candida albicans, 14936, 96 h; read-out: MFC99.9; method in brief: as §5
Candida albicans [22] = test: Fungicidal activity against fluconazole-resistant Candida albicans 17546 after 96 hrs; assay type: functional; conditions: Candida albicans, 17546, 96 h; read-out: MFC99.9; method in brief: as §5
Escherichia coli [23] = test: Antibacterial activity against Escherichia coli ATCC 25922 after 18 hrs in presence of NaCl by broth dilution method; assay type: functional; conditions: ATCC 25922, 18 h
Escherichia coli [24] = test: Antibacterial activity against Escherichia coli ATCC 25922 after 18 hrs in presence of KCl by broth dilution method; assay type: functional; conditions: ATCC 25922, 18 h
Escherichia coli [25] = test: Antibacterial activity against Escherichia coli ATCC 25922 after 18 hrs in presence of NH4Cl by broth dilution method; assay type: functional; conditions: ATCC 25922, 18 h
Escherichia coli [26] = test: Antibacterial activity against Escherichia coli ATCC 25922 after 18 hrs in presence of MgCl2 by broth dilution method; assay type: functional; conditions: ATCC 25922, 18 h
Escherichia coli [27] = test: Antibacterial activity against Escherichia coli ATCC 25922 after 18 hrs in presence of CaCl2 by broth dilution method; assay type: functional; conditions: ATCC 25922, 18 h
Escherichia coli [28] = test: Antibacterial activity against Escherichia coli ATCC 25922 after 18 hrs in presence of FeCl3 by broth dilution method; assay type: functional; conditions: ATCC 25922, 18 h
Candida albicans [29] = test: Antifungal activity against Candida albicans cgmcc 2.2086 in presence of KCl by broth dilution method; assay type: functional
Candida albicans [30] = test: Antifungal activity against Candida albicans cgmcc 2.2086 in presence of MgCl2 by broth dilution method; assay type: functional
Candida albicans [31] = test: Antifungal activity against Candida albicans cgmcc 2.2086 in presence of FeCl3 by broth dilution method; assay type: functional
Candida albicans [32] = test: Fungicidal activity against Candida albicans 58288 after 96 hrs; assay type: functional; conditions: Candida albicans, 58288, 96 h; read-out: MFC99.9; method in brief: as §5

Row | Substance | viability at 24 h, up to 64 µM [1] [%] | MIC95 (Escherichia coli [2]) [µM] | MIC95 (Salmonella typhimurium [3]) [µM] | MIC95 (Staphylococcus aureus [4]) [µM] | MIC95 (Staphylococcus aureus [5]) [µM] | MIC95 [6] [µM] | MIC95 (Staphylococcus aureus [7]) [µM] | MBC (Escherichia coli [8]) [µM] | MBC (Escherichia coli [9]) [µM] | MBC (Salmonella typhimurium [10]) [µM] | MIC95 (Candida albicans [11]) [µM] | MIC95 (Candida albicans [12]) [µM] | MIC95 (Candida albicans [13]) [µM] | MIC95 (Candida albicans [14]) [µM] | MIC95 (Candida albicans [15]) [µM] | MIC95 (Candida albicans [16]) [µM] | MIC95 (Candida parapsilosis) [µM] | MFC (Candida albicans [17]) [µM] | MFC (Candida albicans [18]) [µM] | MFC (Candida albicans [19]) [µM] | also measured
1 | H-RRFRFFFRFRR-NH2 | 70 to 80 | 4 | 4 | 4 | 4 | 4 | 8 | 4 | 4 | 8 | 4 | 2 | 4 | 4 | 4 | 4 | 16 | 16 | 8 | 4 | MFC (Candida albicans [20]): 8 µM; MFC (Candida albicans [21]): 4 µM; MFC (Candida albicans [22]): 2 µM; MIC (Escherichia coli [23]): 4 µM; MIC (Escherichia coli [24]): 4 µM; MIC (Escherichia coli [25]): 4 µM; MIC (Escherichia coli [26]): 2 µM; MIC (Escherichia coli [27]): 4 µM; MIC (Escherichia coli [28]): 4 µM; MIC (Candida albicans [29]): 16 µM; MIC (Candida albicans [30]): 4 µM; MIC (Candida albicans [31]): 4 µM; MFC (Candida albicans [32]): 8 µM
2 | H-RLRLLLRLR-NH2 | 70 to 80 | 4 | 4 | 8 | 4 | 4 | 8 | 8 | 8 | 8 | 8 | 8 | 4 | 8 | 8 | 4 | > 64 | 16 | 16 | 8 | MFC (Candida albicans [20]): 16 µM; MFC (Candida albicans [21]): 4 µM; MFC (Candida albicans [22]): 16 µM; MIC (Escherichia coli [23]): 4 µM; MIC (Escherichia coli [24]): 4 µM; MIC (Escherichia coli [25]): 4 µM; MIC (Escherichia coli [26]): 4 µM; MIC (Escherichia coli [27]): 8 µM; MIC (Escherichia coli [28]): 4 µM; MIC (Candida albicans [29]): 16 µM; MIC (Candida albicans [30]): 8 µM; MIC (Candida albicans [31]): 8 µM; MFC (Candida albicans [32]): 16 µM
3 | H-IIRRIRRII-NH2 | 70 to 80 | 32 | 64 | 64 | 64 | 64 | > 64 | 32 | 32 | > 64 | > 64 | > 64 | > 64 | 64 | 64 | > 64 | > 64 | 64 | > 64 | 64 | MFC (Candida albicans [20]): 64 µM; MFC (Candida albicans [21]): > 64 µM; MFC (Candida albicans [22]): > 64 µM; MIC (Escherichia coli [23]): 32 µM; MIC (Escherichia coli [24]): 32 µM; MIC (Escherichia coli [25]): 32 µM; MIC (Escherichia coli [26]): 32 µM; MIC (Escherichia coli [27]): 64 µM; MIC (Escherichia coli [28]): 64 µM; MIC (Candida albicans [29]): 64 µM; MIC (Candida albicans [30]): 64 µM; MIC (Candida albicans [31]): 64 µM; MFC (Candida albicans [32]): 64 µM
